Screening results as filed in PubChem BioAssay.
Her2 expr inh = lowers expression of human Her2 kinase. P04626. SKBR-3 HER2 protein level, AlphaScreen, 18-24 h; active compounds read low. HER2 level % of control, % at 10 µM. actives 0.69% (n = 65,000). AID 645;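 active means HER2 level under 5% of the carrier-only control; inconclusive means no clear call, values can overlap the other calls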;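 further: lower value means stronger loss of Her2 protein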
M1 antagonist = blocks the rat M1 muscarinic receptor response to acetylcholine; P08482; CHO-M1 cells, Fluo-4 calcium, ACh EC80 antagonist mode; active compounds read low; B-score at 10 µM; actives 3.4% (n = 64,000); AID 628;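 active means calcium fluorescence response, raw or row-and-column corrected B-score, differing from the plate sample mean either way at a set confidence level, mostly lower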
HEK293 NFkB inh = lowers PMA/ionomycin-induced NF-kB signal in HEK293 cells; HEK-293 NF-kB luciferase reporter, luminescence; inhibition, % at 3 µM; actives 0.21% (n = 62,000);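 active means inhibition above the mean of all tested compounds plus 3 SD, cut at about 40% in these data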
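Reagent: PMA plus ionomycin mix as NF-kB-activating stimulus. Assay system: NF-kB luciferase reporter HEK-293 cells. Technique: luminescence from luciferase substrate reagent. Incubation: 1 h compound pre-incubation, 16 h PMA/ionomycin at 37 °C. Benchmarks: DMSO only as uninhibited control, 10 µM reference inhibitor as full inhibition. Repeats: tested once.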
M1 agonist = agonists of M1 muscarinic receptor | CHO-M1 cells, Fluo-4 calcium fluorescence, agonist mode; active compounds read high | B-score at 10 µM | actives 3% (n = 64,000);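 active means fluorescence rise, raw or as B-score row- and column-corrected plate score, outside the 99.7% band of its plate's samples, either direction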
Cdc25B block = human M-phase inducer phosphatase 2 inhibition; recombinant Cdc25B, OMFP fluorescence Ex485/Em525; inhibition, %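 (compounds tested at 10 µM final in the well)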; actives 0.1% (n = 65,000); AID 368; in the data active means inhibition above about 50%
DUSP1 inh = blocks human MKP-1 phosphatase activity. P28562. recombinant MKP-1, OMFP hydrolysis fluorescence. inhibition, %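 (compounds tested at a single concentration somewhere between 10 and 100 µM)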. actives 0.15% (n = 65,000). AID 374;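 active means inhibition above about 50%, limit read from the data; inconclusive means inhibition over screen mean plus 3 SD, below that limit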
Target sequence (P28562 whole entry, looked up): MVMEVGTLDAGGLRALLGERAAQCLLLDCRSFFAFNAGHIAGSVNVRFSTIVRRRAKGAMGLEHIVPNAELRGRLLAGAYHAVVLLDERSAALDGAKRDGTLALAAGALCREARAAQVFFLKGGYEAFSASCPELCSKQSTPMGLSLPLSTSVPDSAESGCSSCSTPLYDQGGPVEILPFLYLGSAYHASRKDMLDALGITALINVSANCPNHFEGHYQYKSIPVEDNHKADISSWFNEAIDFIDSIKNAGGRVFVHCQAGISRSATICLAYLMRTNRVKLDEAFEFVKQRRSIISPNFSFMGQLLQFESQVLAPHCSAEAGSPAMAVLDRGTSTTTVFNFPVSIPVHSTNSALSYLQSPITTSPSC
M1 agonist conf = rat M1 muscarinic agonism, confirmation; shares compounds with M1 agonist; CHO-M1 cells, Fluo-4 calcium fluorescence, agonist mode; actives lie on both sides; fluorescence change (max-min) at 10 µM; actives 19% (n = 1,700); AID 1488;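 active means fluorescence change differs from the solvent-only DMSO control mean at a set confidence level in both duplicate runs; inconclusive means differs from solvent-only control mean in just one of two runs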;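 further: an EC20 dose of acetylcholine follows compound addition during the same imaging run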
M4 agonist ctr = activates rat M4 receptor in counter-screen for M1 agonists; CHO M4/Gqi5 cells, Fluo-4 calcium fluorescence, agonist mode; actives lie on both sides; fluorescence change (max-min) at 10 µM; AID 1741; actives 9% (n = 1,700); shares compounds with M1 agonist;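 active means fluorescence change differing from the plate's solvent-only control wells at 99.7% confidence in both duplicates, whether higher or lower; inconclusive means differs from solvent controls in only one of two duplicates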
M1 antag conf = M1 muscarinic receptor (rat) antagonism, confirmed; shares compounds with M1 antagonist; calcium response (max-min fluorescence) at 10 µM; CHO-M1 cells, Fluo-4 calcium, ACh EC80 antagonism; active compounds read low; actives 43% (n = 1,700);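 active means calcium response below the same-plate mean of wells given acetylcholine alone at its 80%-effect dose, minus 3 SD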
mGluR4 antag = mGluR4 (human) activity, M1 antagonist secondary assay. CHO-mGluR4 calcium flux, Fluo-4 fluorescence, glutamate EC80; active compounds read low. shares compounds with M1 antagonist. fluorescence response (max-min) at 10 µM. actives 0.9% (n = 1,700);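 active means fluorescence response below the plate's average for near-maximal glutamate wells, less 3 SD of those wells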;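 further: raw unnormalized fluorescence span taken in the window right after glutamate addition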
Of the large screens only hits and unclear results are named; the others gave an inactive call (follow-up assays come after a bar, where shown). In the library only some 6.8% were active in any assay of this set; here they are far more common.

C(=N\c1nccs1)/c1cccnc1	none (no result: HEK293 NFkB inh)
CCN(CCCc1ccccc1)CCCc1ccccc1	M1 antagonist -13 (no result: HEK293 NFkB inh) | M1 antag conf 18 | mGluR4 antag inactive
CCCCN(C)CCn1c(=S)[nH]c2ccc(N3CCOCC3)cc2c1=O	none
CC(C(=O)Nc1ccc2c(c1)OCO2)N(c1ccc(Cl)cc1)S(C)(=O)=O (configuration not stated)	none
CCN1CCN(c2ncc(C(=O)Nc3ccccc3C(=O)OC)c3ccccc23)CC1	M1 antagonist -14 | M1 antag conf 166 | mGluR4 antag inactive
COC(=O)COc1ccc(S(=O)(=O)NCc2ccncc2)cc1	M1 antagonist -2, M1 agonist 2.7 | M1 agonist conf inactive | M4 agonist ctr inconclusive
O=C1c2ccccc2NC(c2ccco2)N1O (configuration not stated)	none
CC1CCCC(C)N1CC(O)COc1ccc(Cl)cc1 (configuration not stated)	M1 antagonist -3.2 | M1 antag conf 501 | mGluR4 antag inactive
CCOC(=O)C1CCCN(c2ncnc3c2cnn3-c2cccc(C)c2)C1 (configuration not stated)	M1 antagonist -2.2, M1 agonist 33 | M1 agonist conf 282 | M4 agonist ctr inactive
CC1(C)CN=C(NC2CCCCC2)S1	M1 antagonist -4.8 | M1 antag conf 459 | mGluR4 antag inactive
CSc1cccc(-n2cc(-c3ccc4c(c3)OCO4)[nH]c2=O)c1	none
Cc1cc(=O)oc(C)c1C(=O)n1nc(C)c2c1C[C@@H]1[C@H]2C1(C)C	none (no result: HEK293 NFkB inh)
O=c1[nH]c2ccccc2n1CCCN1CCN(C(c2ccccc2)c2ccccc2)CC1	none (no result: HEK293 NFkB inh)
CCOC(=O)c1c(NC(=O)c2nc3n(n2)C(C(F)F)CC(C)N3)sc2c1CCCC2 (configuration not stated)	M1 antagonist -5.65 | M1 antag conf inactive | mGluR4 antag inactive
COc1ccc(Cn2nnnc2C(C(C)C)N(Cc2ccco2)Cc2cccs2)cc1 (configuration not stated)	M1 agonist 3.2 | M1 agonist conf inactive | M4 agonist ctr inconclusive
O=C(c1ccco1)N1CCN(c2ncccn2)CC1	none
O=C(CSc1n[nH]c(=O)n1C1CC1)Nc1cc(Cl)ccc1Oc1ccccc1	M1 antagonist -2.7, M1 agonist 6.9 | M1 agonist conf inactive | M4 agonist ctr inactive
COc1ccccc1N1CCN(Cc2nc(N)nc(Nc3ccc(C)c(Cl)c3)n2)CC1	M1 agonist 3.3 | M1 agonist conf inconclusive | M4 agonist ctr inconclusive
CCn1c(N)c(C(=O)NC)sc1=S	none
CCN(CC)c1ccc(C2CC(=O)NC3=C2C(=O)CC(C)(C)C3)cc1 (configuration not stated)	M1 antagonist -3.17 | M1 antag conf 381 | mGluR4 antag inactive
CCCC(=O)c1c(C)c2ccccc2n1C	none
O=C(NCCn1cccc1)c1cccc2ccccc12	M1 agonist 5.7 | M1 agonist conf -31 | M4 agonist ctr inactive
O=c1c2ccccc2[nH]c(=S)n1C1CCCCC1	none
Cc1cc(Nc2nc3c(c(=O)n(C)c(=O)n3C)n2C)n(-c2ccccc2)n1	none
O=C(Cn1cnc2ccccc2c1=O)N1CCN(Cc2ccccc2)CC1	none (no result: M1 antagonist, M1 agonist)
O=C(OCC(=O)N1CCN(C(=O)c2ccco2)CC1)c1cc(-c2ccc(F)cc2)nc2ccccc12	M1 agonist 11 | M1 agonist conf 82 | M4 agonist ctr inactive
CCN(CC)C(=O)C1CCCN(c2ncnc3c2cnn3-c2cccc(C)c2)C1 (configuration not stated)	none
O=C(Nc1ccc(Cl)c(Cl)c1)N1CCC(N2CCCCC2)CC1	M1 antagonist -2.51 | M1 antag conf inactive | mGluR4 antag inactive
CC(C)=CCCC(C)CN(C)CCc1ccccn1 (configuration not stated)	M1 antagonist -3.11 | M1 antag conf 569 | mGluR4 antag inactive
CCn1c(SCC(=O)Nc2cc3oc4ccccc4c3cc2OC)nnc1-c1cccs1	none (no result: M1 antagonist, M1 agonist)
CCOC(=O)c1c(NC(=O)c2ccn(CC)n2)sc2c1CCCC2	none
CCOC(=O)C1CCCN(C2CC(=O)N(c3cccc(C(F)(F)F)c3)C2=O)C1 (configuration not stated)	M1 antagonist -3.3, M1 agonist 9 | M1 agonist conf 67 | M4 agonist ctr inactive | M1 antag conf inactive | mGluR4 antag inactive
CCCSc1nc2c(cnn2-c2ccc(Cl)cc2)c(=O)[nH]1	none
Cc1ccccc1N1C(=O)c2cccc3c(N(C)CCO)ccc(c23)C1=O	M1 agonist 91 | M1 agonist conf 868 | M4 agonist ctr 912
COC(=O)c1cc2ccsc2n1Cc1cc(=O)n2ccccc2n1	M1 antagonist -7.4, M1 agonist -1.8 | M1 agonist conf inactive | M4 agonist ctr inactive | M1 antag conf 28 | mGluR4 antag inactive
COc1ccccc1N1CCN(Cc2ccc(OC)c(OC)c2OC)CC1	M1 antagonist -6.3, M1 agonist -2.6 | M1 agonist conf inactive | M4 agonist ctr inactive | M1 antag conf inactive | mGluR4 antag inactive
CN1CCN(C(=O)CN(Cc2ccc(Cl)cc2)S(C)(=O)=O)CC1	M1 antagonist -2.52 | M1 antag conf inactive | mGluR4 antag inactive
CCOC(=O)c1[nH]c2ccc(OC)cc2c1NC(C)=O	none
COc1cccc(C(c2nnnn2Cc2ccccc2)N2CCN(C(=O)c3ccco3)CC2)c1OC (configuration not stated)	M1 antagonist -11, M1 agonist -2.3 | M1 agonist conf inactive | M4 agonist ctr inactive | M1 antag conf inactive | mGluR4 antag inactive
c1ccc(CNc2ccc3c(c2)ncn3C2CCCCC2)nc1	M1 antagonist -4.9 | M1 antag conf inactive | mGluR4 antag inactive
CCOCCCn1c(=N)c(C(=O)NCc2ccc3c(c2)OCO3)cc2c(=O)n3ccccc3nc21	M1 antagonist -2.68 | M1 antag conf inactive | mGluR4 antag inactive
O=S(=O)(c1ccccc1)N1CCN(C2CCN(Cc3ccccc3)CC2)CC1	M1 antagonist -7.5 | M1 antag conf 244 | mGluR4 antag inactive
O=S(=O)(c1ccc2c(c1)OCCO2)N1CCC(O)(c2ccc(Cl)cc2)CC1	M1 antagonist -8.7 | M1 antag conf 475 | mGluR4 antag inactive
COc1cc(OC)c(OC)cc1/C=N/n1c(C)nnc1C	none
